What was measured:
[1] = target: T1, Vitamin D3 receptor (Homo sapiens, UniProt P11473); experiment: Binding affinity to full length human VDR by fluorescence polarization-based competitive assay; format: ADME
T1 sequence (P11473 whole entry): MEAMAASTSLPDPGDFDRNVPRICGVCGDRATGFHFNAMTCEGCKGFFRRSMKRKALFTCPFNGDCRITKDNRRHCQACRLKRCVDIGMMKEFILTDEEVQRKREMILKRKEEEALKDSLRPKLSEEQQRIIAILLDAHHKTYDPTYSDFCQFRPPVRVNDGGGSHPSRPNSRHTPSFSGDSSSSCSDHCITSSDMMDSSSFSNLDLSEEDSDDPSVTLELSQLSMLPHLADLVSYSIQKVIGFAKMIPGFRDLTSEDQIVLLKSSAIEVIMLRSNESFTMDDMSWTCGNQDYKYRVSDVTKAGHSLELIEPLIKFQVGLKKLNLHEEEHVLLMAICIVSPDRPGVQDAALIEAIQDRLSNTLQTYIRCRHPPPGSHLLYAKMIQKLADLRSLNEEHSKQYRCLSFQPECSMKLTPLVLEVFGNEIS
Method in brief: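 Competitive fluorescence polarization binding using full-length human VDR and a tight-binding fluorescent VDR ligand; analogues tested at 50 and 100 µM.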

[2] = Down-regulation of Gli1 mRNA expression in human U87MG cells at 10 uM after 24 hrs by RT-PCR analysis relative to DMSO-treated control; format: functional, cell-based; conditions: U-87MG ATCC
[3] = Upregulation of CYP24A1 mRNA expression in human U87MG cells at 10 uM after 24 hrs by RT-PCR analysis relative to DMSO-treated control; format: functional, cell-based; conditions: U-87MG ATCC
[4] = system: HT-29; experiment: Down-regulation of Gli1 mRNA expression in human HT-29 cells at 10 uM after 24 hrs by RT-PCR analysis relative to DMSO-treated control; format: functional
[5] = system: HT-29; experiment: Growth inhibition of human HT-29 cells overexpressing VDR gene after 72 hrs by MTS assay; format: functional; conditions: HT-29, 72 h
Method in brief: (§1)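 Cells seeded at 3000/well, incubated overnight at 37 °C in 5% CO2, then treated in triplicate at varying concentrations in 1% DMSO final for 72 h. Viable cells read by MTS. GI50 given as mean ± SEM of at least two separate experiments.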

[6] = Growth inhibition of human U87MG cells after 72 hrs by MTS assay; format: functional, U-87MG ATCC; conditions: U-87 MG; method in brief: as §1
[7] = target: T1, Vitamin D3 receptor; experiment: Binding affinity to full length human VDR expressed in mouse C3H10T1/2 cells assessed as upregulation of CYP24A1 mRNA expression at 5 uM after 24 hrs by RT-PCR analysis relative to control; format: ADME, cell-based; conditions: c3h 10t1/2, 24 h
Method in brief: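 Mouse C3H10T1/2 cells treated with analogue at 5 µM for 24 h. Cyp24A1 mRNA was measured and expressed relative to DMSO control, which was set to 1.0.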

[8] = target: Protein smoothened (Homo sapiens) (UniProt Q99835); experiment: Inhibition of SMO expressed in mouse C3H10T1/2 cells assessed as down-regulation of Gli1 mRNA expression at 5 uM after 24 hrs by RT-PCR analysis relative to oxysterol; format: cell-based; design: scale not given: the % may be the effect or the level left; conditions: C3H 10T1/2
Protein smoothened (Homo sapiens), sequence (Q99835 whole entry): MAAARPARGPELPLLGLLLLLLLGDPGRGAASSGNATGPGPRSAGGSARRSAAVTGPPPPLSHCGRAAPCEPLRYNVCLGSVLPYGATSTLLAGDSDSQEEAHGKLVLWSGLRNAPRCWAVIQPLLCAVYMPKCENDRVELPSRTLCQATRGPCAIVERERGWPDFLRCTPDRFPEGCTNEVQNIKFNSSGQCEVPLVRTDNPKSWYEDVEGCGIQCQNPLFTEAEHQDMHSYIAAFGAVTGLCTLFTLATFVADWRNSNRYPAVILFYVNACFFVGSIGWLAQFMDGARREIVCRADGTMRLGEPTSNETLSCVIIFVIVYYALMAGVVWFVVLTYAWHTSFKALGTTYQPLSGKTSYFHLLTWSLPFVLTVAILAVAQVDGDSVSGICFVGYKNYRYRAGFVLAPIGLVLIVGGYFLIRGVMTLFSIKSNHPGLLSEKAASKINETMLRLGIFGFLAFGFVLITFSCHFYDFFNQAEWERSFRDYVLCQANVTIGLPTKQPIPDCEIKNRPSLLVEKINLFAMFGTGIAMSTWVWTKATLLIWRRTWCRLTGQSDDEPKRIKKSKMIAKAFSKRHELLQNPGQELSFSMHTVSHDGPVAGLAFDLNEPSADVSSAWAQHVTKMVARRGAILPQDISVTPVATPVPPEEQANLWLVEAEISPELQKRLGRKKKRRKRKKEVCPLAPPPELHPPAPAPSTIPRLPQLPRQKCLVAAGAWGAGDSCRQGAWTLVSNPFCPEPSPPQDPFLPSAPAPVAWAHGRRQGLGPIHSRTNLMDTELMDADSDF
Method in brief: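 Hh-dependent C3H10T1/2 cells, with the pathway activated by oxysterol, co-treated with analogue at 5 µM for 24 h. Endogenous Gli1 mRNA is reported as % of the oxysterol control, set at 100%.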

[9] = system: HT-29; experiment: Upregulation of CYP24A1 mRNA expression in human HT-29 cells at 10 uM after 24 hrs by RT-PCR analysis relative to DMSO-treated control; format: functional
[10] = system: U-87 MG; experiment: Ratio of CYP24A1 mRNA upregulation in human […] cells to upregulation of CYP24A1 mRNA in human U87MG cells; format: functional, U-87MG ATCC

Row | SMILES | Activity [1] | fold change (FC) [2] | fold change (FC) [3] | fold change (FC) [4] | GI50 [5] | GI50 [6] | Activity [7] | Activity [8] | fold change (FC) [9] | Ratio [10]
1 | C[C@H](CO)[C@H]1CC[C@H]2[C@@H](O)CCC[C@]12C | > 100 µM | 1 | 0.7 | 1.2 | > 100 µM | > 100 µM | 4.1 | 87.6% | 1 | 
2 | C=C1CC[C@H](O)C/C1=C\C=C1/CCC[C@]2(C)[C@@H]([C@H](C)CO)CC[C@@H]12 | > 100 µM | 0.8 | 0.8 | 1.3 | > 100 µM | 88.8 µM | 12.5 | 66.7% | 3.3 | 
3 | CC(C)[C@@H](C)/C=C/[C@@H](C)[C@H]1CC[C@H]2[C@@H](O)CCC[C@]12C | > 100 µM | 0.8 | 0.3 | 0.9 | 49.7 µM | 19 µM | 2.3 | 32.1% | 0.7 | 
4 | CC(C)CCC[C@@H](C)[C@H]1CC[C@H]2C(=O)CCC[C@]12C | > 100 µM | 0.9 | 0.5 | 1.1 | > 100 µM | 12.1 µM | 3 | 66.1% | 1 | 
5 | C=C1CCC=C/C1=C/C=C1\CCC[C@]2(C)[C@@H]([C@H](C)CCCC(C)C)CC[C@@H]12 | > 100 µM | 1 | 0.9 | 1.8 | > 100 µM | 48.5 µM | 3 | 79.4% | 1.9 | 
6 | C=C1CC[C@H](O)C/C1=C\C=C1/CCC[C@]2(C)[C@@H]([C@H](C)CCCC(C)C)CC[C@@H]12 | > 100 µM | 1.1 | 33.8 | 1.2 | > 100 µM | 46 µM | 43.5 | 69.7% | 27.5 | 
7 | C=C1CC[C@H](O)C/C1=C/C(O)C1(O)CCC[C@]2(C)[C@@H]([C@H](C)CCCC(C)C)CC[C@@H]12 (some centres not stated) | > 100 µM | 1.1 | 0.5 | 0.9 | > 100 µM | 25.9 µM | 6.7 | 144% | 1.2 | 
8 | CC(C)CCC[C@@H](C)[C@H]1CC[C@H]2C(CCC3C[C@@H](O)CCC3C)CCC[C@]12C (some centres not stated) | > 100 µM | 0.8 | 0.8 | 1.4 | > 100 µM | > 100 µM | 1.5 | 82.1% | 1.4 | 
9 | C=C1CC[C@H](O)C/C1=C/C=C1\CCC[C@]2(C)[C@@H]([C@H](C)/C=C/[C@H](C)C(C)C)CC[C@@H]12 [ERGOCALCIFEROL] | > 100 µM | 0.9 | 49.6 | 1.1 | > 100 µM | 33.7 µM | 2410 | 28.1% | 10902 | 25
10 | CC(C)CCC[C@@H](C)[C@H]1CCC2=CCCC[C@@]21C | > 100 µM | 1 | 0.5 | 1.1 | > 100 µM | > 100 µM | 2.3 | 111% | 1.1 | 
11 | C=C1CC[C@H](O)C/C1=C/C=C1\CCC[C@]2(C)[C@@H]([C@H](C)CO)CC[C@@H]12 | > 100 µM | 1 | 4.8 | 2.7 | > 100 µM | > 100 µM | 1350 | 80% | 69.1 | 
12 | C=C1CC[C@H](O)C/C1=C/CO | > 100 µM | 0.9 | 0.6 | 0.9 | > 100 µM | > 100 µM | 2 | 80.9% | 0.7 | 
13 | C=C1CC[C@H](O)C/C1=C/C=C1\CCC[C@]2(C)[C@@H]([C@H](C)CCCC(C)C)CC[C@@H]12 [CHOLECALCIFEROL] | > 100 µM | 0.7 | 12.2 | 1.3 | 68.5 µM | 23.2 µM | 8340 |  | 14697 | 10000
14 | CC(C)CCC[C@@H](C)[C@H]1CC[C@H]2[C@@H](O)CCC[C@]12C | > 100 µM | 0.7 | 0.4 | 1.1 | 66.5 µM | 5.7 µM | 3.6 | 46.4% | 1.1 | 

Reference: ChEMBL document CHEMBL2062438, “Probing the structural requirements for vitamin D3 inhibition of the hedgehog signaling pathway” (Bioorg Med Chem Lett, 2012)
